Series [1] has as its system Plasmodium falciparum. Description: Antiplasmodial activity against Plasmodium falciparum W2. Type of series: functional, organism-based.
For the next series, the system named is Leishmania donovani. Description: Antileishmanial activity against Leishmania donovani. Type of series: functional, organism-based. A digest of the protocol:
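Leishmania donovani assay; IC50 and IC90 are the test concentrations that kill 50% and 90% of cells, relative to solvent controls.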

The next series relates to Vero. Briefly: Cytotoxicity against african green monkey Vero cells up to 10 ug/mL by neutral red method. The class given is cell-based. To be noted: chlorocebus sabaeus.
Series [2] relates to Plasmodium falciparum. Description: Antiplasmodial activity against Plasmodium falciparum D6. Type of series: functional, organism-based.
Series [3] relates to Staphylococcus aureus. Briefly: Antibacterial activity against Staphylococcus aureus ATCC 29213 by alamar blue assay. Type of series: functional, organism-based. (In general: Alamar Blue is a resazurin reagent that responds to reducing activity.)
The next series concerns Candida albicans. Description: Antifungal activity against Candida albicans ATCC 90028 after 18 to 24 hrs by alamar blue assay. Type of series: functional, organism-based.
Series [4] relates to Staphylococcus aureus. Briefly: Antibacterial activity against methicillin-resistant Staphylococcus aureus ATCC 33591 after 18 to 24 hrs by alamar blue assay. The class given is functional, organism-based.
The next series concerns Escherichia coli. Briefly: Antibacterial activity against Escherichia coli ATCC 35218 after 18 to 24 hrs by alamar blue assay. Type of series: functional, organism-based.
In series [5] the test system is Mycobacterium intracellulare. Briefly: Antibacterial activity against Mycobacterium intracellular ATCC 23068 after 68 to 72 hrs by alamar blue assay. The class given is functional, organism-based.
The subject of a further series is Pichia kudriavzevii. Description: Antifungal activity against Candida krusei ATCC 6258 by alamar blue assay. The class given is functional, organism-based.
The mark [6] stands for this setting: Plasmodium falciparum, W2, read-out: IC50.
Where [7] appears, read: Plasmodium falciparum, D6, read-out: IC50.
The mark [8] stands for this setting: Staphylococcus aureus, ATCC 29213, read-out: IC50.
Where [9] appears, read: Mycobacterium intracellulare, ATCC 23068, read-out: IC50.
Setting [10] is: Candida albicans, ATCC 90028, read-out: IC50.

The values below come from ChEMBL document CHEMBL1151952, “Biologically active cannabinoids from high-potency Cannabis sativa” (J Nat Prod, 2009).

Usually IC50 stands for the midpoint of a concentration-inhibition curve. A word on the IC90: it is the point of the concentration-response curve where the effect stands at 90%. Take `CCCCCc1cc(O)c2c(c1OC(C)=O)OC(C)(CCC=C(C)C)C=C2` (racemic): the IC50 stood at 4 µM in the series with Plasmodium falciparum [1] (setting [6]), 40.3 µM in the series with Leishmania donovani and 7.2 µM in the series with Plasmodium falciparum [2] (setting [7]). Moreover, the IC90 in the series with Leishmania donovani is 91.3 µM. In addition, the Activity entry in the series with Vero was “Non-toxic”.

On to `N=C(N)c1ccc(OCCCCCOc2ccc(C(=N)N)cc2)cc1` [PENTAMIDINE], for which, in the series with Leishmania donovani, the IC50 was 3.8 µM and the IC90 is 19.1 µM.

Consider `CCCCCc1cc(O)c(C/C=C(\C)CCC=C(C)C)c(OC(C)=O)c1O`, for which the 50% inhibitory concentration (IC50) in the series on Plasmodium falciparum [1] (setting [6]) is 6.7 µM; in the series with Staphylococcus aureus [3], “Not Active”; in the series on Leishmania donovani it was 10.7 µM; with Candida albicans, “Not Active”; in the series with Staphylococcus aureus [4] it was 53.4 µM; in the series with Escherichia coli it was “Not Active”. The IC50 is 7.2 µM in the series on Plasmodium falciparum [2] (setting [7]) and “Not Active” in series [5]. This molecule also came in with an IC90 with Leishmania donovani of 18.7 µM. Further, in the series on Vero, the Activity result is listed as “Non-toxic”.

As to `CCCCCc1cc2c(c(O)c1C(=O)O)-c1cc(C)c(O)cc1C(C)(C)O2` [8-HYDROXYCANNABINOLIC ACID A], the IC50 in the series with Pichia kudriavzevii was 54 µM; in the series on Staphylococcus aureus [3] (setting [8]), 3.5 µM; in the series with Candida albicans it was “Not Active”; in the series on Escherichia coli (Escherichia coli, ATCC 35218, read-out: IC50), 54 µM; in series [5], “Not Active”. Moreover, the Activity entry in the series with Vero is on record as “Non-toxic”.

Take `O=C(O)c1cn(C2CC2)c2cc(N3CCNCC3)c(F)cc2c1=O` [CIPROFLOXACIN]: the IC50 in series [5] (setting [9]) was 1.5 µM.

On to `CCCCCc1c(C/C=C(\C)CCC=C(C)C)c(O)cc(O)c1OC(C)=O`, for which the IC50 result in the series with Plasmodium falciparum [1] is “Not Active”; with Pichia kudriavzevii it was 53.4 µM; in the series with Staphylococcus aureus [3] (setting [8]), 12.2 µM; in the series with Leishmania donovani it was 42.7 µM; in the series on Candida albicans, “Not Active”; with Staphylococcus aureus [4], 6.7 µM. Besides, the IC50 result (in the series on Escherichia coli; with Plasmodium falciparum [2]; in [5]) was “Not Active” throughout. In addition, the concentration for an effect of 90% (IC90) in the series with Leishmania donovani amounted to 85.4 µM. The Activity entry in the series on Vero is listed as “Non-toxic”.

`C=C(C)C(O)CCC1(C)C=Cc2c(O)cc(CCCCC)cc2O1` (racemic): the 50% inhibitory concentration (IC50) result in the series with Plasmodium falciparum [1] was “Not Active”; in the series with Pichia kudriavzevii it was 60.5 µM; in the series on Staphylococcus aureus [3] (setting [8]) it was 29.6 µM; with Candida albicans (setting [10]), 60.5 µM; with Staphylococcus aureus [4], 24.4 µM; with Escherichia coli, “Not Active”. For the same molecule, the IC50 entry (in the series on Plasmodium falciparum [2]; in series [5]) was “Not Active” each time. The IC90 in the series on Leishmania donovani was 96.8 µM. Further, in the series with Vero, the Activity entry was “Non-toxic”.

In the case of `C[C@@H]1[C@H](O)[C@@H](C)/C=C/C=C/C=C/C=C/C=C/C=C/C=C/[C@H](O[C@@H]2O[C@H](C)[C@@H](O)[C@H](N)[C@@H]2O)C[C@@H]2O[C@](O)(C[C@@H](O)C[C@@H](O)[C@H](O)CC[C@@H](O)C[C@@H](O)CC(=O)O[C@H]1C)C[C@H](O)[C@H]2C(=O)O` [AMPHOTERICIN B], inhibition with Pichia kudriavzevii was half-maximal at 0.7 µM (IC50).

For `CCCCCc1cc(O)c2c(c1)OC(C)(C)c1cc(O)c(C)cc1-2`, the Activity entry with Vero was “Non-toxic”. Moreover, the IC50 in the series on Candida albicans (setting [10]) was 4.6 µM; in the series with Escherichia coli, “Not Active”; in series [5] (setting [9]) it was 30.6 µM.
